Results: ChEMBL document CHEMBL5058577, “EUbOPEN Chemogenomics Library 2 (Multiplex)” (2022)

Test system: Fibroblast
Assay: Multiplex assay against human fibroblast
Format: toxicity, cell-based
In short: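 With compound added, live cells were imaged on a CQ1 microscope at 37°C and 5% CO2; staining with Hoechst33342, BioTracker Green Microtubule Cytoskeleton Dye, MitoTracker Red and Annexin V Alexa Fluor 680 had been done at seeding. The CellPathfinder machine-learning gating scheme split cells into Hoechst high-intensity objects or normal cells, normal cells into healthy, pyknosed or fragmented nuclei, and pyknosed cells into mitotic or apoptotic. The tubulin, mitochondrial-mass and membrane-permeability phenotypes are per cents of healthy-nucleus cells.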

[1] = 12 h, 1 µM, compound concentration 1 uM, replicate 1
[2] = 12 h, 1 µM, compound concentration 1 uM, replicate 2
[3] = 12 h, 10 µM, compound concentration 10 uM, replicate 1
[4] = 12 h, 10 µM, compound concentration 10 uM, replicate 2
[5] = 24 h, 1 µM, compound concentration 1 uM, replicate 1
[6] = 24 h, 1 µM, compound concentration 1 uM, replicate 2
[7] = 24 h, 10 µM, compound concentration 10 uM, replicate 1
[8] = 24 h, 10 µM, compound concentration 10 uM, replicate 2
[9] = 48 h, 1 µM, compound concentration 1 uM, replicate 1
[10] = 48 h, 1 µM, compound concentration 1 uM, replicate 2
[11] = 48 h, 10 µM, compound concentration 10 uM, replicate 1
[12] = 48 h, 10 µM, compound concentration 10 uM, replicate 2

Question: Which “Population Apoptotic (%)” value [1] does the source give for CCCOc1ccc2[nH]cc(C3=CCNCC3)c2n1.Cl here?
Answer: 42%

Question: And the “Population Fragmented Nuclei (%)” value [1]?
Answer: 13%

Question: What about the “Population Healthy Nuclei (%)” value [1] of the same compound?
Answer: 71%

Question: What about the “Population Hoechst High Intensity Objects (%)” value [1] of the same compound?
Answer: 2%

Question: And the “Population Membrane Permeable-Phenotype (%)” value [1]?
Answer: 0%

Question: What about the “Population Mitochondria Different-Phenotype (%)” value [1] of the same compound?
Answer: 6%

Question: What about the “Population Mitotic Cells (%)” value [1] of the same compound?
Answer: 57%

Question: What about the “Population Normal (%)” value [1] of the same compound?
Answer: 97%

Question: And the “Population Pyknosed Nuclei (%)” value [1]?
Answer: 15%

Question: And the “Population Tubulin-Different-Phenotype (%)” value [1]?
Answer: 27%

Question: And the “Total Cell Count” value [1]?
Answer: 143

Question: And the “Population Apoptotic (%)” value [2]?
Answer: 48%

Question: And the “Population Fragmented Nuclei (%)” value [2]?
Answer: 25%

Question: What about the “Population Healthy Nuclei (%)” value [2] of the same compound?
Answer: 52%

Question: And the “Population Hoechst High Intensity Objects (%)” value [2]?
Answer: 0%

Question: What about the “Population Membrane Permeable-Phenotype (%)” value [2] of the same compound?
Answer: 8%

Question: And the “Population Mitochondria Different-Phenotype (%)” value [2]?
Answer: 2%

Question: What about the “Population Mitotic Cells (%)” value [2] of the same compound?
Answer: 51%

Question: What about the “Population Normal (%)” value [2] of the same compound?
Answer: 99%

Question: And the “Population Pyknosed Nuclei (%)” value [2]?
Answer: 21%

Question: What about the “Population Tubulin-Different-Phenotype (%)” value [2] of the same compound?
Answer: 47%

Question: What about the “Total Cell Count” value [2] of the same compound?
Answer: 137

Question: And the “Population Apoptotic (%)” value [3]?
Answer: 70%

Question: And the “Population Fragmented Nuclei (%)” value [3]?
Answer: 16%

Question: What about the “Population Healthy Nuclei (%)” value [3] of the same compound?
Answer: 70%

Question: And the “Population Hoechst High Intensity Objects (%)” value [3]?
Answer: 4%

Question: And the “Population Membrane Permeable-Phenotype (%)” value [3]?
Answer: 0%

Question: And the “Population Mitochondria Different-Phenotype (%)” value [3]?
Answer: 12%

Question: And the “Population Mitotic Cells (%)” value [3]?
Answer: 29%

Question: And the “Population Normal (%)” value [3]?
Answer: 95%

Question: And the “Population Pyknosed Nuclei (%)” value [3]?
Answer: 13%

Question: And the “Population Tubulin-Different-Phenotype (%)” value [3]?
Answer: 41%

Question: What about the “Total Cell Count” value [3] of the same compound?
Answer: 133

Question: What about the “Population Apoptotic (%)” value [4] of the same compound?
Answer: 40%

Question: And the “Population Fragmented Nuclei (%)” value [4]?
Answer: 31%

Question: What about the “Population Healthy Nuclei (%)” value [4] of the same compound?
Answer: 48%

Question: And the “Population Hoechst High Intensity Objects (%)” value [4]?
Answer: 2%

Question: What about the “Population Membrane Permeable-Phenotype (%)” value [4] of the same compound?
Answer: 1%

Question: And the “Population Mitochondria Different-Phenotype (%)” value [4]?
Answer: 10%

Question: And the “Population Mitotic Cells (%)” value [4]?
Answer: 60%

Question: What about the “Population Normal (%)” value [4] of the same compound?
Answer: 97%

Question: What about the “Population Pyknosed Nuclei (%)” value [4] of the same compound?
Answer: 20%

Question: And the “Population Tubulin-Different-Phenotype (%)” value [4]?
Answer: 59%

Question: And the “Total Cell Count” value [4]?
Answer: 125

Question: And the “Population Apoptotic (%)” value [5]?
Answer: 57%

Question: And the “Population Fragmented Nuclei (%)” value [5]?
Answer: 14%

Question: And the “Population Healthy Nuclei (%)” value [5]?
Answer: 76%

Question: And the “Population Hoechst High Intensity Objects (%)” value [5]?
Answer: 2%

Question: What about the “Population Membrane Permeable-Phenotype (%)” value [5] of the same compound?
Answer: 0%

Question: What about the “Population Mitochondria Different-Phenotype (%)” value [5] of the same compound?
Answer: 6%

Question: And the “Population Mitotic Cells (%)” value [5]?
Answer: 42%

Question: And the “Population Normal (%)” value [5]?
Answer: 97%

Question: What about the “Population Pyknosed Nuclei (%)” value [5] of the same compound?
Answer: 9%

Question: What about the “Population Tubulin-Different-Phenotype (%)” value [5] of the same compound?
Answer: 20%

Question: What about the “Total Cell Count” value [5] of the same compound?
Answer: 155

Question: And the “Population Apoptotic (%)” value [6]?
Answer: 38%

Question: And the “Population Fragmented Nuclei (%)” value [6]?
Answer: 28%

Question: And the “Population Healthy Nuclei (%)” value [6]?
Answer: 52%

Question: And the “Population Hoechst High Intensity Objects (%)” value [6]?
Answer: 0%

Question: And the “Population Membrane Permeable-Phenotype (%)” value [6]?
Answer: 5%

Question: And the “Population Mitochondria Different-Phenotype (%)” value [6]?
Answer: 5%

Question: And the “Population Mitotic Cells (%)” value [6]?
Answer: 61%

Question: And the “Population Normal (%)” value [6]?
Answer: 100%

Question: And the “Population Pyknosed Nuclei (%)” value [6]?
Answer: 18%

Question: What about the “Population Tubulin-Different-Phenotype (%)” value [6] of the same compound?
Answer: 40%

Question: And the “Total Cell Count” value [6]?
Answer: 140

Question: What about the “Population Apoptotic (%)” value [7] of the same compound?
Answer: 61%

Question: What about the “Population Fragmented Nuclei (%)” value [7] of the same compound?
Answer: 23%

Question: And the “Population Healthy Nuclei (%)” value [7]?
Answer: 64%

Question: And the “Population Hoechst High Intensity Objects (%)” value [7]?
Answer: 1%

Question: And the “Population Membrane Permeable-Phenotype (%)” value [7]?
Answer: 0%

Question: And the “Population Mitochondria Different-Phenotype (%)” value [7]?
Answer: 12%

Question: And the “Population Mitotic Cells (%)” value [7]?
Answer: 38%

Question: And the “Population Normal (%)” value [7]?
Answer: 98%

Question: And the “Population Pyknosed Nuclei (%)” value [7]?
Answer: 11%

Question: What about the “Population Tubulin-Different-Phenotype (%)” value [7] of the same compound?
Answer: 36%

Question: And the “Total Cell Count” value [7]?
Answer: 159

Question: What about the “Population Apoptotic (%)” value [8] of the same compound?
Answer: 50%

Question: And the “Population Fragmented Nuclei (%)” value [8]?
Answer: 20%

Question: And the “Population Healthy Nuclei (%)” value [8]?
Answer: 68%

Question: What about the “Population Hoechst High Intensity Objects (%)” value [8] of the same compound?
Answer: 2%

Question: And the “Population Membrane Permeable-Phenotype (%)” value [8]?
Answer: 4%

Question: And the “Population Mitochondria Different-Phenotype (%)” value [8]?
Answer: 8%

Question: What about the “Population Mitotic Cells (%)” value [8] of the same compound?
Answer: 50%

Question: And the “Population Normal (%)” value [8]?
Answer: 97%

Question: And the “Population Tubulin-Different-Phenotype (%)” value [8]?
Answer: 61%

Question: And the “Total Cell Count” value [8]?
Answer: 107

Question: And the “Population Apoptotic (%)” value [9]?
Answer: 69%

Question: And the “Population Fragmented Nuclei (%)” value [9]?
Answer: 17%

Question: And the “Population Healthy Nuclei (%)” value [9]?
Answer: 74%

Question: What about the “Population Hoechst High Intensity Objects (%)” value [9] of the same compound?
Answer: 2%

Question: What about the “Population Membrane Permeable-Phenotype (%)” value [9] of the same compound?
Answer: 0%

Question: What about the “Population Mitochondria Different-Phenotype (%)” value [9] of the same compound?
Answer: 5%

Question: What about the “Population Mitotic Cells (%)” value [9] of the same compound?
Answer: 30%

Question: And the “Population Normal (%)” value [9]?
Answer: 97%

Question: What about the “Population Pyknosed Nuclei (%)” value [9] of the same compound?
Answer: 8%

Question: And the “Population Tubulin-Different-Phenotype (%)” value [9]?
Answer: 23%

Question: What about the “Total Cell Count” value [9] of the same compound?
Answer: 162

Question: And the “Population Apoptotic (%)” value [10]?
Answer: 64%

Question: What about the “Population Fragmented Nuclei (%)” value [10] of the same compound?
Answer: 36%

Question: What about the “Population Healthy Nuclei (%)” value [10] of the same compound?
Answer: 53%

Question: What about the “Population Hoechst High Intensity Objects (%)” value [10] of the same compound?
Answer: 4%

Question: What about the “Population Membrane Permeable-Phenotype (%)” value [10] of the same compound?
Answer: 5%

Question: And the “Population Mitochondria Different-Phenotype (%)” value [10]?
Answer: 2%

Question: And the “Population Mitotic Cells (%)” value [10]?
Answer: 35%

Question: What about the “Population Normal (%)” value [10] of the same compound?
Answer: 95%

Question: And the “Population Pyknosed Nuclei (%)” value [10]?
Answer: 9%

Question: And the “Population Tubulin-Different-Phenotype (%)” value [10]?
Answer: 40%

Question: What about the “Total Cell Count” value [10] of the same compound?
Answer: 147

Question: And the “Population Apoptotic (%)” value [11]?
Answer: 73%

Question: And the “Population Fragmented Nuclei (%)” value [11]?
Answer: 21%

Question: What about the “Population Healthy Nuclei (%)” value [11] of the same compound?
Answer: 65%

Question: And the “Population Hoechst High Intensity Objects (%)” value [11]?
Answer: 2%

Question: And the “Population Membrane Permeable-Phenotype (%)” value [11]?
Answer: 0%

Question: What about the “Population Mitochondria Different-Phenotype (%)” value [11] of the same compound?
Answer: 9%

Question: And the “Population Mitotic Cells (%)” value [11]?
Answer: 26%

Question: What about the “Population Normal (%)” value [11] of the same compound?
Answer: 97%

Question: And the “Population Pyknosed Nuclei (%)” value [11]?
Answer: 13%

Question: And the “Population Tubulin-Different-Phenotype (%)” value [11]?
Answer: 45%

Question: What about the “Total Cell Count” value [11] of the same compound?
Answer: 150

Question: And the “Population Apoptotic (%)” value [12]?
Answer: 60%

Question: And the “Population Fragmented Nuclei (%)” value [12]?
Answer: 32%

Question: And the “Population Healthy Nuclei (%)” value [12]?
Answer: 62%

Question: And the “Population Hoechst High Intensity Objects (%)” value [12]?
Answer: 5%

Question: And the “Population Membrane Permeable-Phenotype (%)” value [12]?
Answer: 4%

Question: And the “Population Mitochondria Different-Phenotype (%)” value [12]?
Answer: 13%

Question: And the “Population Mitotic Cells (%)” value [12]?
Answer: 40%

Question: And the “Population Normal (%)” value [12]?
Answer: 94%

Question: And the “Population Pyknosed Nuclei (%)” value [12]?
Answer: 4%

Question: What about the “Population Tubulin-Different-Phenotype (%)” value [12] of the same compound?
Answer: 44%

Question: What about the “Total Cell Count” value [12] of the same compound?
Answer: 116
